One test addresses T1, papain (Carica papaya, UniProt P00784).
T1 sequence (P00784 134-345): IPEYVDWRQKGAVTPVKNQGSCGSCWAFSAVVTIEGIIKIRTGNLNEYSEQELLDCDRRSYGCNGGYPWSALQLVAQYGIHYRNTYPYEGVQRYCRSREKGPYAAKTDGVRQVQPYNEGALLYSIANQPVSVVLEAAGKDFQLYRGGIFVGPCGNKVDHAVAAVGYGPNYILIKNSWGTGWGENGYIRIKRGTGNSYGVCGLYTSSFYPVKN
Put plainly: Papain inhibition kinetics, Suc-LLVY-AMC progress curves. It is filed as biochemical. The following applies: for Papain ki: inhibition rate constant; for Papain ki/Ki: mean ± S.D. of triplicate; for Papain rel (ki/Ki calculated relative to E-64): E-64 = 1. In outline:
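Papain (236 pM) in 100 mM NaCl, 50 mM HEPES pH 7.6, 1 mM TCEP with 30 µM Suc-LLVY-AMC and inhibitor at 0.5–50 µM, 30 °C. Organic solvent (acetonitrile/DMSO 1:1) stayed below 2%. AMC release was followed over time at Ex/Em 346/444 nm. Constants came from varied enzyme and inhibitor concentrations, and selectivity from ki/Ki with E-64 as 1.0. Triplicates.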

For test [1], the target named is recombinant rat Cal1cat (Cal1 catalytic domain) active site Cys (Rattus norvegicus, UniProt P97571). Put plainly: LC-MS/MS examination of inhibitor modified Cal1cat active site. It is filed as binding. The following applies: co-incubation of Cal1cat (1 μM) with E-64 and 22a, both 5 μM. In outline: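 Recombinant rat Cal1cat from E. coli (1 μM), activated with CaCl2 (10 mM), co-incubated 20 min with both inhibitors at 5 μM each. Quenched with EDTA, run on SDS-PAGE; band excised, alkylated in-gel with IAA (100 mM, 60 min), trypsin-digested. Ion-trap LC-MS/MS, reverse-phase column, ACN/water with 0.1% formic acid. Semiquantitative EIC of modified peptides against non-active-site IAA-capped peptide internal standard.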
Chain of recombinant rat Cal1cat (Cal1 catalytic domain) active site Cys (P97571 55-354 limits assumed): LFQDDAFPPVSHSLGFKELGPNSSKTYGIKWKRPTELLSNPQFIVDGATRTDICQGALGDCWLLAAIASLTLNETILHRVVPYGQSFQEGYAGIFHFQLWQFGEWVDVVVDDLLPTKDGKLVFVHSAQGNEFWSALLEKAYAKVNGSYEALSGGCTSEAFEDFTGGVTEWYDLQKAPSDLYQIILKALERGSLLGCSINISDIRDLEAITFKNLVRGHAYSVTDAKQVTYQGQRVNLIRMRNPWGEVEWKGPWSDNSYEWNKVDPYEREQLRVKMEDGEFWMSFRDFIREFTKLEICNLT

Test [2] concerns the target T2, full length Cal1 (full length porcine calpain) (Sus scrofa, UniProt P35750).
T2 sequence (P35750 1-714): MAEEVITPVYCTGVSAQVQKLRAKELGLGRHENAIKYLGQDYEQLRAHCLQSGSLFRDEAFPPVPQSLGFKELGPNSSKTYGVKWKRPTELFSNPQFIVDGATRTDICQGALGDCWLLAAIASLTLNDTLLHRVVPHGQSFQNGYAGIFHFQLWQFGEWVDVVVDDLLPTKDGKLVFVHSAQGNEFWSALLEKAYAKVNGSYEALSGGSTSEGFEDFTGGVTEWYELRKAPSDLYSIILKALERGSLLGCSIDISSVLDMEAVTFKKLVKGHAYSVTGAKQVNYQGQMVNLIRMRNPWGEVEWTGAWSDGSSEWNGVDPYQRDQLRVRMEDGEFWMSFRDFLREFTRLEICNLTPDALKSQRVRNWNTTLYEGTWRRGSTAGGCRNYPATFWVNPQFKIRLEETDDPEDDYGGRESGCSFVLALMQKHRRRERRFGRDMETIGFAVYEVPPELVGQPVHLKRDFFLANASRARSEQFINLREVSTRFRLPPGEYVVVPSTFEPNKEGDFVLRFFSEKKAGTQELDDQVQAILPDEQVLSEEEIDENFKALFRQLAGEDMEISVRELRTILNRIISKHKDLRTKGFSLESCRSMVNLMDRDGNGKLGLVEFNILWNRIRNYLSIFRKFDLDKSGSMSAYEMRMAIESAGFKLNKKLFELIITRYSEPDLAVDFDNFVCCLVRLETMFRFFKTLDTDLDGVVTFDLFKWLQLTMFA
T2 sequence (P04574 1-266 partner): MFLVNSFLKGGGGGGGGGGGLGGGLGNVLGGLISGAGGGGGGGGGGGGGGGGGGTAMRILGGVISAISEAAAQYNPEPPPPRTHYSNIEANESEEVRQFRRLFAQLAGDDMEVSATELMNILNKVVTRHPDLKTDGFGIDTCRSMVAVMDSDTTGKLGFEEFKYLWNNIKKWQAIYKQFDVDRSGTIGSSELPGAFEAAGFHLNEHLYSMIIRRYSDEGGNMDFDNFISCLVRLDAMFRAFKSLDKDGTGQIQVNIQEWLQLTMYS
The test is described as follows: Calpain inhibition kinetics, Suc-LLVY-AMC progress curves. Format: biochemical. The following applies: for Calpain1 ki: inhibition rate constant; for Calpain1 ki / Calpain1 ki/Ki: full length Cal1; for Calpain1 ki/Ki: mean ± S.D. of triplicate; for 10^2 × ki/Ki Cal1 / ki/Ki papain: selectivity ratio Cal1 over papain; for Calpain1 rel (ki/Ki calculated relative to E-64): E-64 = 1; for Relative selectivity for inhibition of Cal1 over papain (in words): assessed using ki/Ki.

The values that follow come from paper PMC3962784 (Journal of medicinal chemistry, 2013).

In turn, `CC(C)C[C@H](NC(=O)[C@H]1O[C@@H]1C(=O)O)C(=O)Nc1nc(-c2ccc(F)cc2)cs1` [22a, (2S,3S)-3-((S)-1-(4-(4-fluorophenyl)thiazol-2-ylamino)-4-methyl-1-oxopentan-2-ylcarbamoyl)oxirane-2-carboxylic acid] registered a Papain ki on papain of 17.1 s⁻¹. The “Competitive modification of Cal1cat active site” value in test [1] is on record as “relatively greater modification by 22a”. This compound returned a Calpain1 ki in test [2] of 0.16 s⁻¹.
`CC(C)C[C@H](NC(=O)[C@H]1O[C@@H]1C(=O)O)C(=O)NCCCCN=C(N)N` [E-64, L-trans-epoxysuccinyl-leucylamido(4-guanidino)butane, reference compound]: at papain, the Papain ki amounted to 28.6 s⁻¹ and the “Papain ki/Ki” value amounted to 563 ± 52 ×l0^−4s^−1M^−1. In test [2], the “Calpain1 ki/Ki” value is recorded as 3.02±0.15 ×l0^−4 s^−1M^−1, the Calpain1 ki was found to be 0.12 s⁻¹ and the “10^2 × ki/Ki Cal1 / ki/Ki papain” value is on record as 0.54.
In the case of `O=C(Nc1nc(-c2ccc(F)cc2)cs1)[C@H](Cc1cscn1)NC(=O)[C@H]1O[C@@H]1C(=O)O` [compound 31, 3-((S)-1-(4-(4-fluorophenyl)thiazol-2-ylamino)-1-oxo-3-(thiazol-4-yl)propan-2-ylcarbamoyl)oxirane-2-carboxylic acid], on papain, the “Papain rel (ki/Ki calculated relative to E-64)” value is listed as 0.50, the Papain ki is 14.8 s⁻¹ and the “Papain ki/Ki” value is 279 ± 47 ×l0^−4s^−1M^−1. Besides, in test [2], the “Calpain1 rel (ki/Ki calculated relative to E-64)” value was 0.98, the “Relative selectivity for inhibition of Cal1 over papain (in words)” value (from here on “Relative selectivity for inhibition”) is “show Cal1 selectivity”, the “Calpain1 ki/Ki” value is reported as 2.96±0.14 ×l0^−4 s^−1M^−1 and the Calpain1 ki came to 0.08 s⁻¹. Also, in test [2], the “10^2 × ki/Ki Cal1 / ki/Ki papain” value is 1.06.
Consider `C#Cc1ccc(-c2csc(NC(=O)[C@H](Cc3cscn3)NC(=O)[C@H]3O[C@@H]3C(=O)O)n2)cc1` [compound 32, (2S,3S)-3-((S)-1-(4-(4-ethynylphenyl)thiazol-2-ylamino)-1-oxo-3-(thiazol-4-yl)propan-2-ylcarbamoyl)oxirane-2-carboxylic acid], for which, on papain, the “Papain rel (ki/Ki calculated relative to E-64)” value is 0.40, the Papain ki was found to be 21.6 s⁻¹ and the “Papain ki/Ki” value was 223 ± 2.4 ×l0^−4s^−1M^−1. In test [2], the “Calpain1 rel (ki/Ki calculated relative to E-64)” value is reported as 1.3, the “Relative selectivity for inhibition” value is “show Cal1 selectivity”, the “Calpain1 ki/Ki” value is reported as 3.89±0.41 ×l0^−4 s^−1M^−1 and the Calpain1 ki worked out at 0.14 s⁻¹. Besides, the “10^2 × ki/Ki Cal1 / ki/Ki papain” value in test [2] is listed as 1.74.
With `O=C(NCc1cn(-c2ccc(F)cc2)nn1)[C@H](Cc1cscn1)NC(=O)[C@H]1O[C@@H]1C(=O)O` [compound 36, (2S,3S)-3-((S)-1-((1-(4-fluorophenyl)-1H-1,2,3-triazol-4-yl)methylamino)-1-oxo-3-(thiazol-4-yl)propan-2-ylcarbamoyl)oxirane-2-carboxylic acid], at papain, the “Papain rel (ki/Ki calculated relative to E-64)” value is 0.12, the Papain ki amounted to 12.7 s⁻¹ and the “Papain ki/Ki” value is 66.2 ±7.4 ×l0^−4s^−1M^−1. Moreover, in test [2], the “Calpain1 rel (ki/Ki calculated relative to E-64)” value was 1.1, the “Relative selectivity for inhibition” value was “show Cal1 selectivity”, the “Calpain1 ki/Ki” value is 3.31±0.32 ×l0^−4 s^−1M^−1 and the Calpain1 ki amounted to 0.10 s⁻¹. In test [2], the “10^2 × ki/Ki Cal1 / ki/Ki papain” value came to 5.0.
